Assay results published in ChEMBL document CHEMBL1124297, “7-Aminoquinolines. A novel class of agents active against herpesviruses” (J Med Chem, 1988).
Converted amounts (≈) assume the structure as drawn.

Legend:
Human alphaherpesvirus 1 [1] = assay: Inhibitory activity against herpes simplex virus type-1 (HSV-1) replication in KB cells; assay type: functional, organism-based; settings: Human alphaherpesvirus 1, KB
In short: (§1)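 HSV-1 (HF strain)-infected KB cells were treated in duplicate for 20 h with five or six half-log dilutions of compound. The disrupted cultures were serially diluted onto BHK 21/4 cells, and titers were determined by counting macroscopic plaques. I50 came from linear regression of log concentration versus % inhibition of viral replication. Each assay included 10 µg/mL ara-A as positive control, and a set was rejected if ara-A deviated by more than 1.5 SD.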

Human alphaherpesvirus 1 [2] = assay: In vitro therapeutic index as ratio of cytotoxicity to inhibition of viral replication; assay type: organism-based; settings: human alphaherpesvirus 1, in vitro; read-out: Therapeutic index
In short: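 Ratio of the cytotoxicity I50 to the HSV-1 replication I50, rounded to the nearest whole number. Cytotoxicity I50 was the mean of four I50 values (Lowry protein, 3H-amino acid uptake, diphenylamine DNA, [3H]thymidine uptake) in uninfected KB cells after 20 h. Replication I50 was from plaque titers of infected KB cultures after 20 h.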

Human alphaherpesvirus 1 [3] = assay: Inhibitory activity against herpes simplex virus type-1 (HSV-1) replication in infected KB cells; assay type: functional, organism-based; settings: Human alphaherpesvirus 1, KB; in short: as §1
KB (Homo sapiens) = assay: In vitro cytotoxicity in uninfected KB cells; Low drug solubility

Structure (SMILES) | IC50 (Human alphaherpesvirus 1 [1]) | IC50 (Human alphaherpesvirus 1 [3]) | selectivity ratio (Human alphaherpesvirus 1 [2]) | IC50 (KB (Homo sapiens))
Cc1cc(O)c2ccc(N(C)C)cc2n1 | 23 µg/mL (≈ 114 µM) |  | 19 | 
Cc1cc(N(C)C)nc2cc(N)ccc12 | 6 µg/mL (≈ 29.8 µM) |  | 2 | 
Cc1c(O)nc2cc(N(C)C)ccc2c1O |  | 29 µg/mL (≈ 133 µM) | 3 | 
Nc1nc2c(ncn2COCCO)c(=O)[nH]1 [ACYCLOVIR] | 2.6 µg/mL (≈ 11.5 µM) |  | > 38 | 
CCN(CC)CCCC(C)Nc1ccnc2cc(Cl)ccc12 (stereo not given) [CHLOROQUINE] | 27 µg/mL (≈ 84.4 µM) |  | 3 | 
Cc1cc(Cl)nc2cc(N)ccc12 | 53 µg/mL (≈ 275 µM) |  | 3 | 
Cc1c(Cl)nc2cc(N(C)C)ccc2c1Cl | 13 µg/mL (≈ 51 µM) |  | 2 | > 32 µg/mL
CN(C)c1ccc2ccc(N)cc2n1 | 51 µg/mL (≈ 272 µM) |  | 3 | 
Cc1ccnc2cc(N)ccc12 | 40 µg/mL (≈ 253 µM) |  | 2 | 
CC(=O)Nc1ccc2c(C)cc(Cl)nc2c1 | 21 µg/mL (≈ 89.5 µM) |  | 4 | 
Cc1cc(N(C)C)c2ccc(N(C)C)cc2n1 | 9 µg/mL (≈ 39.2 µM) |  | 2 | 
CN(C)c1ccc2ccc(N(C)C)nc2c1 | 6 µg/mL (≈ 27.9 µM) |  | 3 | 
CC(=O)Nc1ccc2c(C)cc(N)nc2c1 | 10 µg/mL (≈ 46.5 µM) |  | 3 | 
Nc1ncnc2c1ncn2[C@@H]1O[C@H](CO)[C@@H](O)[C@@H]1O [VIDARABINE] | 5.6 µg/mL (≈ 21 µM) |  | 7 | 
CN(C)c1ccc2ccc(O)nc2c1 | 30 µg/mL (≈ 159 µM) |  | 5 | 

The next lines start with results.

IC50 (Human alphaherpesvirus 1 [1]) | IC50 (Human alphaherpesvirus 1 [3]) | Structure (SMILES) | selectivity ratio (Human alphaherpesvirus 1 [2]) | IC50 (KB (Homo sapiens))
189 µg/mL (≈ 1500 µM) |  | O=C(O)P(=O)(O)O [FOSCARNET] | 8 | 
10 µg/mL (≈ 62.8 µM) |  | Nc1ccc2ccc(N)nc2c1 |  | 
11 µg/mL (≈ 54.7 µM) |  | CNc1ccc2ccc(N(C)C)cc2n1 | 2 | 
4 µg/mL (≈ 23.1 µM) |  | Cc1cc(N)nc2cc(N)ccc12 | 7 | 
31 µg/mL (≈ 155 µM) |  | CC(=O)Nc1ccc2c(C)ccnc2c1 | 7 | 
18 µg/mL (≈ 74 µM) |  | CC(=O)Nc1ccc2c(C)cc(N(C)C)nc2c1 | 6 | 
6 µg/mL (≈ 27.9 µM) |  | CNc1cc(C)nc2cc(N(C)C)ccc12 | 2 | 
7.6 µg/mL (≈ 40.8 µM) |  | Cc1cnc2cc(N(C)C)ccc2c1 | 9 | 
0.6 µg/mL (≈ 2.32 µM) |  | Cc1cn([C@@H]2O[C@H](CO)[C@@H](O)[C@@H]2O)c(=O)[nH]c1=O | 833 | 
7 µg/mL (≈ 31.7 µM) |  | Cc1cc(Cl)c2ccc(N(C)C)cc2n1 | 3 | 
49 µg/mL (≈ 186 µM) |  | Cc1c(N(C)C)nc2cc(N(C)C)ccc2c1Cl |  | > 32 µg/mL
2 µg/mL (≈ 10.7 µM) |  | CN(C)c1ccc2ccc(N)nc2c1 | 5 | 
11 µg/mL (≈ 29.8 µM) |  | CCC(=O)C(CCCCCCOc1ccc(OC)cc1Cl)C(=O)CC [ARILDONE] | 7 | 
5 µg/mL (≈ 19.4 µM) |  | CN(C)c1ccc2c(N(C)C)cc(N(C)C)nc2c1 | 4 | 
4.5 µg/mL (≈ 24.2 µM) |  | Cc1ccc2ccc(N(C)C)cc2n1 | 9 | 
